Data from ChEMBL document CHEMBL2321805, “N-methyldihydroquinazolinone derivatives of Retro-2 with enhanced efficacy against Shiga toxin” (J Med Chem, 2013).
The source made the active and inactive calls. The calls are words filed in the database; no cut-off is given here.

Assays:
HeLa [1] = experiment: Cytoprotective activity against shiga toxin-induced cytotoxicity in human HeLa cells at 30 uM incubated for 4 hrs prior to shiga toxin addition measured after 20 hrs by liquid scintillation counting analysis; format: functional, cell-based
HeLa [2] = experiment: Inhibition of shiga toxin retrograde transport in human HeLa cells assessed as relocalization of syntaxin 5 at 20 uM after 30 mins by immunofluorescence staining; format: functional, cell-based
Summary of the method: (§1)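 HeLa cells were treated for 30 min with 20 μM compound or DMSO carrier, then fixed. They were immunolabeled for syntaxin 5 and the Golgi marker giantin and imaged by confocal microscopy with a 60× oil objective (NA 1.4). Maximum projections of 6–8 Z slices at 250 nm spacing are shown.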

HeLa [3] = experiment: Inhibition of shiga toxin retrograde transport in human HeLa cells after 20 mins by sulfation assay relative to control; format: functional
HeLa [4] = experiment: Cytoprotective activity against shiga toxin-induced cytotoxicity in human HeLa cells at 30 uM incubated for 4 hrs prior to shiga toxin addition measured after 20 hrs by liquid scintillation counting analysis relative to Retro-2; format: functional
HeLa [5] = experiment: Inhibition of shiga toxin retrograde transport in human HeLa cells assessed as change in golgi apparatus morphology at 20 uM after 30 mins by immunofluorescence staining; format: functional, cell-based; summary of the method: as §1

| SMILES | EC50 (HeLa [1]) [µM] | inhibition (HeLa [2]) | inhibition (INH) (HeLa [3]) [%] | Activity (HeLa [4]) [%] | inhibition (HeLa [5]) |
| --- | --- | --- | --- | --- | --- |
| Cc1nc(-c2ccc(C3N(C)c4ccccc4C(=O)N3c3ccccc3)s2)cs1 (racemic) | 0.3 | Active | 0 | 301 | Active |
| Cc1nc(-c2ccc(C3Nc4ccccc4C(=O)N3c3ccccc3)s2)cs1 (racemic) | 1.4 |  | 0 | 271 |  |
| Cc1ccc(C2Nc3ccccc3C(=O)N2c2ccccc2)s1 (racemic) | 27.3 | Active | 36.9 | 100 |  |
| Cc1ccc(C2N(C)c3ccccc3C(=O)N2c2ccccc2)s1 (racemic) | 10.2 |  | 38.7 | 275 |  |
| CN1c2ccccc2C(=O)N(c2ccccc2)C1c1ccc(-c2ccco2)s1 (racemic) | 1.5 |  |  | 140.4 |  |
| O=C1c2ccccc2NC(c2ccc(-c3ccccn3)s2)N1c1ccccc1 (racemic) | 12 |  |  | 468 |  |
| CCc1ccc(C2N(C)c3ccccc3C(=O)N2c2ccccc2)s1 (racemic) | 4.2 |  | 0 | 323 |  |
| Cc1ccc(C2N(C)c3ccccc3C(=O)N2c2ccccc2F)s1 (racemic) | 5.5 |  |  | 208.6 |  |
| CCc1ccc(C2Nc3ccccc3C(=O)N2c2ccccc2)s1 (racemic) | 8.7 |  | 13.5 | 166 |  |
| O=C1c2ccccc2NC(c2ccc(-c3cccs3)s2)N1c1ccccc1 (racemic) | 5.1 |  |  | 111.6 |  |
